This note sets out measurements from ChEMBL document CHEMBL4261538, “Synthesis and molecular docking studies of xanthone attached amino acids as potential antimicrobial and anti-inflammatory agents” (Medchemcomm, 2017).

Assay type in all cases: functional
The test system of experiment [1] is Escherichia coli. In words: Antibacterial activity against Escherichia coli at 50 ug/ml incubated for 24 hrs by agar well diffusion method. Summed up:
(§1)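 Bacteria grown in nutrient broth at 37 °C for 24 h, then subcultured at room temperature. Compounds dissolved in DMSO at 5 mg mL⁻¹ and 5–20 µL added to 6 mm wells, giving 25, 50, 75, 100 µg per well. Gentamicin was the positive control and DMSO the negative control. Plates held at 37 °C for 24 h, then inhibition zone diameter (mm) measured. Values are means of three determinations.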

For experiment [2], the system named is Klebsiella pneumoniae. The experiment is described as follows: Antibacterial activity against Klebsiella pneumoniae at 50 ug/ml incubated for 24 hrs by agar well diffusion method. Summed up:
as §1
In general terms: In agar diffusion tests the substance spreads into inoculated agar from a disc or well.

The subject of experiment [3] is Staphylococcus aureus. In words: Antibacterial activity against Staphylococcus aureus at 75 ug/ml incubated for 24 hrs by agar well diffusion method. Summed up:
as §1

Experiment [4] relates to Staphylococcus aureus. In words: Antibacterial activity against Staphylococcus aureus at 50 ug/ml incubated for 24 hrs by agar well diffusion method. Summed up:
as §1

The test system of experiment [5] is Staphylococcus aureus. The experiment is described as follows: Antibacterial activity against Staphylococcus aureus at 100 ug/ml incubated for 24 hrs by agar well diffusion method. Summed up:
as §1

Experiment [6] has as its system Escherichia coli. In words: Antibacterial activity against Escherichia coli at 25 ug/ml incubated for 24 hrs by agar well diffusion method. Summed up: as §1
The test system of experiment [7] is Klebsiella pneumoniae. The experiment is described as follows: Antibacterial activity against Klebsiella pneumoniae at 100 ug/ml incubated for 24 hrs by agar well diffusion method. Summed up: as §1
In experiment [8] the test system is Klebsiella pneumoniae. The experiment is described as follows: Antibacterial activity against Klebsiella pneumoniae incubated for 24 hrs by microdilution method.
In experiment [9] the test system is Bacillus subtilis. The experiment is described as follows: Antibacterial activity against Bacillus subtilis at 75 ug/ml incubated for 24 hrs by agar well diffusion method. Summed up:
as §1

Experiment [10] concerns Escherichia coli. In words: Antibacterial activity against Escherichia coli at 75 ug/ml incubated for 24 hrs by agar well diffusion method. Summed up:
as §1

The subject of experiment [11] is Bacillus subtilis. In words: Antibacterial activity against Bacillus subtilis at 25 ug/ml incubated for 24 hrs by agar well diffusion method. Summed up:
as §1

Experiment [12] has as its system Staphylococcus aureus. In words: Antibacterial activity against Staphylococcus aureus at 25 ug/ml incubated for 24 hrs by agar well diffusion method. Summed up: as §1
Experiment [13] has as its system Bacillus subtilis. The experiment is described as follows: Antibacterial activity against Bacillus subtilis at 50 ug/ml incubated for 24 hrs by agar well diffusion method. Summed up:
as §1

Experiment [14] has as its system Escherichia coli. In words: Antibacterial activity against Escherichia coli incubated for 24 hrs by microdilution method. (In broth dilution the organism is exposed to a series of concentrations in liquid medium.)
The test system of experiment [15] is Klebsiella pneumoniae. In words: Antibacterial activity against Klebsiella pneumoniae at 25 ug/ml incubated for 24 hrs by agar well diffusion method. Summed up: as §1
For experiment [16], the system named is Bacillus subtilis. The experiment is described as follows: Antibacterial activity against Bacillus subtilis incubated for 24 hrs by microdilution method.
For experiment [17], the system named is Staphylococcus aureus. In words: Antibacterial activity against Staphylococcus aureus incubated for 24 hrs by microdilution method.
Experiment [18] deals with Bacillus subtilis. The experiment is described as follows: Antibacterial activity against Bacillus subtilis at 100 ug/ml incubated for 24 hrs by agar well diffusion method. Summed up: as §1
Experiment [19] has as its system Escherichia coli. The experiment is described as follows: Antibacterial activity against Escherichia coli at 100 ug/ml incubated for 24 hrs by agar well diffusion method. Summed up:
as §1

Experiment [20] has as its system Klebsiella pneumoniae. The experiment is described as follows: Antibacterial activity against Klebsiella pneumoniae at 75 ug/ml incubated for 24 hrs by agar well diffusion method. Summed up:
as §1

For experiment [21], the system named is Fusarium oxysporum. The experiment is described as follows: Antifungal activity against Fusarium oxysporum incubated for 48 to 72 hrs by microdilution method. Summed up: (§2)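 Sabouraud agar plates inoculated with fungal suspension at 10⁵ CFU mL⁻¹ plus serially diluted compounds and bavistin reference, both in DMSO. Incubated at 25 °C for 48–72 h. MIC is the lowest concentration completely inhibiting growth. Values are means of three determinations.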

Experiment [22] deals with Aspergillus niger. In words: Antifungal activity against Aspergillus niger incubated for 48 to 72 hrs by microdilution method. Summed up:
as §2

The subject of experiment [23] is Candida albicans. The experiment is described as follows: Antifungal activity against Candida albicans at 75 ug/ml incubated for 48 hrs by agar well diffusion method. The following applies: read-out: DIZ. Summed up:
(§3)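 Compounds dissolved in DMSO at 5 mg mL⁻¹ and 5–20 µL added to 6 mm wells, giving 25, 50, 75, 100 µg per well. Bavistin was the positive control and DMSO the negative control. Plates incubated at 28 °C for 48 h, then inhibition zone diameter (mm) measured. Values are means of three determinations.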

The test system of experiment [24] is Aspergillus niger. In words: Antifungal activity against Aspergillus niger at 100 ug/ml incubated for 48 hrs by agar well diffusion method. Particulars: read-out: DIZ. Summed up: as §3
Experiment [25] has as its system Candida albicans. The experiment is described as follows: Antifungal activity against Candida albicans at 100 ug/ml incubated for 48 hrs by agar well diffusion method. Particulars: read-out: DIZ. Summed up: as §3
Experiment [26] concerns Fusarium oxysporum. In words: Antifungal activity against Fusarium oxysporum at 75 ug/ml incubated for 48 hrs by agar well diffusion method. The following applies: read-out: DIZ. Summed up: as §3
In experiment [27] the test system is Fusarium oxysporum. In words: Antifungal activity against Fusarium oxysporum at 100 ug/ml incubated for 48 hrs by agar well diffusion method. Particulars: read-out: DIZ. Summed up:
as §3

Experiment [28] concerns Candida albicans. In words: Antifungal activity against Candida albicans at 50 ug/ml incubated for 48 hrs by agar well diffusion method. The following applies: read-out: DIZ. Summed up:
as §3

Experiment [29] deals with Fusarium oxysporum. In words: Antifungal activity against Fusarium oxysporum at 25 ug/ml incubated for 48 hrs by agar well diffusion method. The following applies: read-out: DIZ. Summed up:
as §3

The test system of experiment [30] is Aspergillus niger. In words: Antifungal activity against Aspergillus niger at 25 ug/ml incubated for 48 hrs by agar well diffusion method. Particulars: read-out: DIZ. Summed up: as §3
Experiment [31] relates to Candida albicans. In words: Antifungal activity against Candida albicans at 25 ug/ml incubated for 48 hrs by agar well diffusion method. The following applies: read-out: DIZ. Summed up: as §3
The test system of experiment [32] is Candida albicans. The experiment is described as follows: Antifungal activity against Candida albicans incubated for 48 to 72 hrs by microdilution method. Summed up: as §2
The test system of experiment [33] is Aspergillus niger. In words: Antifungal activity against Aspergillus niger at 50 ug/ml incubated for 48 hrs by agar well diffusion method. Particulars: read-out: DIZ. Summed up: as §3
Experiment [34] has as its system Fusarium oxysporum. In words: Antifungal activity against Fusarium oxysporum at 50 ug/ml incubated for 48 hrs by agar well diffusion method. The following applies: read-out: DIZ. Summed up:
as §3

Experiment [35] has as its system Aspergillus niger. The experiment is described as follows: Antifungal activity against Aspergillus niger at 75 ug/ml incubated for 48 hrs by agar well diffusion method. Particulars: read-out: DIZ. Summed up: as §3

≈ marks a conversion by molar mass, not a printed value.

For orientation: MIC means the least concentration at which growth counts as inhibited. Low readings indicate inhibition by little substance, high ones a need for much substance. Turning to GENTAMICIN, the inhibition zone (IZ) is 24 mm in the experiment on Escherichia coli [1]; 24 mm in the experiment on Klebsiella pneumoniae [2]; 29 mm with Staphylococcus aureus [3]; 21 mm in the experiment on Staphylococcus aureus [4]; 32 mm in the experiment on Staphylococcus aureus [5]; 18 mm in the experiment on Escherichia coli [6]. The inhibition zone (IZ) is 34 mm in the experiment with Klebsiella pneumoniae [7]; 28 mm in the experiment on Bacillus subtilis [9]; 29 mm with Escherichia coli [10]; 21 mm in the experiment with Bacillus subtilis [11]; 17 mm with Staphylococcus aureus [12]; 24 mm with Bacillus subtilis [13]. Moreover, the inhibition zone (IZ) in the experiment with Klebsiella pneumoniae [15] turned out to be 19 mm; with Bacillus subtilis [18], 33 mm; with Escherichia coli [19], 33 mm; in the experiment with Klebsiella pneumoniae [20], 29 mm. Further, the MIC with Klebsiella pneumoniae [8] was determined as 26 µg/mL; with Escherichia coli [14], 26 µg/mL; against Bacillus subtilis [16], 28 µg/mL; against Staphylococcus aureus [17] it was 26 µg/mL.

As to `COC(=O)Nc1nc2ccccc2[nH]1` [CARBENDAZIM], the figures for the MIC against Fusarium oxysporum [21], in the experiment on Aspergillus niger [22] and in the experiment on Candida albicans [32] were 27 µg/mL (≈ 141 µM), 27 µg/mL (≈ 141 µM) and 28 µg/mL (≈ 146 µM), respectively. Further, the figures for the zone of inhibition at 75 µg/mL in the experiment on Candida albicans [23], in the experiment with Fusarium oxysporum [26] and with Aspergillus niger [35] were 29 mm, 33 mm and 33 mm, respectively. Further, the zone of inhibition at 100 µg/mL was determined as 36 mm with Aspergillus niger [24], 32 mm with Candida albicans [25] and 36 mm in the experiment with Fusarium oxysporum [27]. Further, the zone of inhibition at 50 µg/mL in the experiment on Candida albicans [28] was determined as 24 mm; in the experiment with Aspergillus niger [33] it was 27 mm; in the experiment with Fusarium oxysporum [34] it was 27 mm. The zone of inhibition at 25 µg/mL in the experiment on Fusarium oxysporum [29] turned out to be 22 mm; in the experiment on Aspergillus niger [30], 20 mm; in the experiment on Candida albicans [31] it was 19 mm.
